Calls of active or inactive are those of the source. The rule behind the calls is not given here.
Key:
[1] = target: Cyclin-dependent kinase 14/Cyclin-Y (Homo sapiens) (UniProt O94921+Q8ND76); assay: Inhibition of human CDK14/cyclinY at 1 uM by radiometric method relative to control; assay type: protein-complex assay
Outline: (§1)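 Percent inhibition of kinase activity at a single compound concentration, measured by the outsourced Eurofins KinaseProfiler panel. Values are the mean of two independent experiments.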

[2] = target: Rho-associated protein kinase 1 (Homo sapiens) (UniProt Q13464); assay: Inhibition of recombinant human ROCK1 (17 to 535 residues) at 1 uM using KEAKEKRQEQIAKR as substrate incubated for 40 mins in presence of [gamma-33P]ATP by radiometric assay relative to control
Outline: (§2)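 Single-point inhibition at 1 µM was measured in the Eurofins KinaseProfiler panel. Values are the mean of two independent experiments.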

NCI-H1299 = assay: Antitumour activity against human H1299 cells xenografted in Balb/c mouse assessed as reduction in tumour size at 20 to 80 mg/kg, po after 21 days by digital caliper method; assay type: functional, organism-based
Outline: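 Female nude mice, 6-8 weeks old, injected subcutaneously with 1×10^6 H1299 cells (100 µL of a 1×10^7/mL suspension in serum-free medium). At 100-120 mm3, randomized into groups of 5. Dosed orally each day for 21 days with drug dissolved in DMSO, or with vehicle. Caliper measurements and body weight taken every other day. Volume = short²×long×0.5. Growth inhibition based on change in volume relative to vehicle. Tumours weighed at the end.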

A549 [3] = assay: Induction of apoptosis in human A549 cells assessed as increase in cleaved caspase 3 expression at 0.25 to 1 uM after 24 hrs by Western blot analysis; assay type: functional, cell-based
Outline: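 A549 or H1299 cells exposed to the indicated concentrations for 24 h. Protein extracts then immunoblotted for apoptosis-pathway proteins (Bcl2, Bim, cleaved caspase 3).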

[4] = target: Vascular endothelial growth factor receptor 1 (Homo sapiens) (UniProt P17948); assay: Inhibition of recombinant human Flt1 (783 to end residues) at 1 uM using KKKSPGEYVNIEFG as substrate measured after 40 mins in presence of [gamma33P]ATP by scintillation counting method relative to control
[5] = tested on: Proto-oncogene tyrosine-protein kinase receptor Ret (Homo sapiens), P07949 [V804L]; assay: Inhibition of human Ret V804L mutant (658 to end residues) at 1 uM using KKKVSRSGLYRSPSMPENLNRPR as substrate measured after 40 mins in presence of [gamma33P]ATP by scintillation counting method relative to control; outline: as §1
[6] = target: G protein-coupled receptor kinase 3 (Homo sapiens) (UniProt P35626); assay: Inhibition of recombinant full-length human GRK3 at 1 uM using casein as substrate measured after 40 mins in presence of [gamma33P]ATP by scintillation counting method relative to control
[7] = tested on: Dual specificity protein kinase TTK (Homo sapiens), P33981 [S389A]; assay: Inhibition of recombinant full-length human TTK S389A mutant at 1 uM using MBP as substrate measured after 40 mins in presence of [gamma33P]ATP by scintillation counting method relative to control
Sequence of Dual specificity protein kinase TTK (Homo sapiens), P33981 [S389A] (P33981 whole entry S389A): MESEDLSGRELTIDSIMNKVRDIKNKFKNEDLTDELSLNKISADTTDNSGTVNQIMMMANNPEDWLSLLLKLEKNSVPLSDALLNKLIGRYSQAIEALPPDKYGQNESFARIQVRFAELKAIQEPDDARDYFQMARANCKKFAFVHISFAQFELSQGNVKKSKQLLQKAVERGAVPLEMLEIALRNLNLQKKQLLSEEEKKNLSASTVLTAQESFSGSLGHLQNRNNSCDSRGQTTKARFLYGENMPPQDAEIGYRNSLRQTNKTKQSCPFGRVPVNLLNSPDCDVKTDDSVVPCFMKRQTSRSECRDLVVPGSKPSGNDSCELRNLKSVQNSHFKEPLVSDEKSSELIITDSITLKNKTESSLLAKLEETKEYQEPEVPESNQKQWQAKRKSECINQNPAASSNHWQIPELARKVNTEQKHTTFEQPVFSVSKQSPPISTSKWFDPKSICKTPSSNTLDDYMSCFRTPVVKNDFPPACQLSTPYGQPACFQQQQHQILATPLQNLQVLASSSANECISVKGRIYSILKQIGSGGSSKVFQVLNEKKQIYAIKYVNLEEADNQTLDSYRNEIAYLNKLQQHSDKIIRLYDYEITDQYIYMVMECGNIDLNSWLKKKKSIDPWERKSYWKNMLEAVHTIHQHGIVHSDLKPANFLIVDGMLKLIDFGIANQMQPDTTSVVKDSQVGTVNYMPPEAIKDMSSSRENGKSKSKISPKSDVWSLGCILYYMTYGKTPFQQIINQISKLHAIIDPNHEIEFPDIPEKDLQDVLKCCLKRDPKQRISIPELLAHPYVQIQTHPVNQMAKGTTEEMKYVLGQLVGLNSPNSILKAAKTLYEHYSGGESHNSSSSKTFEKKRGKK

[8] = target: Tyrosine-protein kinase Fes/Fps (Homo sapiens) (UniProt P07332); assay: Inhibition of recombinant human FES (2 to end residues) at 1 uM using poly(Glu, Tyr) 4:1 as substrate measured after 40 mins in presence of [gamma33P]ATP by scintillation counting method relative to control
Sequence of Tyrosine-protein kinase Fes/Fps (Homo sapiens) (P07332 whole entry): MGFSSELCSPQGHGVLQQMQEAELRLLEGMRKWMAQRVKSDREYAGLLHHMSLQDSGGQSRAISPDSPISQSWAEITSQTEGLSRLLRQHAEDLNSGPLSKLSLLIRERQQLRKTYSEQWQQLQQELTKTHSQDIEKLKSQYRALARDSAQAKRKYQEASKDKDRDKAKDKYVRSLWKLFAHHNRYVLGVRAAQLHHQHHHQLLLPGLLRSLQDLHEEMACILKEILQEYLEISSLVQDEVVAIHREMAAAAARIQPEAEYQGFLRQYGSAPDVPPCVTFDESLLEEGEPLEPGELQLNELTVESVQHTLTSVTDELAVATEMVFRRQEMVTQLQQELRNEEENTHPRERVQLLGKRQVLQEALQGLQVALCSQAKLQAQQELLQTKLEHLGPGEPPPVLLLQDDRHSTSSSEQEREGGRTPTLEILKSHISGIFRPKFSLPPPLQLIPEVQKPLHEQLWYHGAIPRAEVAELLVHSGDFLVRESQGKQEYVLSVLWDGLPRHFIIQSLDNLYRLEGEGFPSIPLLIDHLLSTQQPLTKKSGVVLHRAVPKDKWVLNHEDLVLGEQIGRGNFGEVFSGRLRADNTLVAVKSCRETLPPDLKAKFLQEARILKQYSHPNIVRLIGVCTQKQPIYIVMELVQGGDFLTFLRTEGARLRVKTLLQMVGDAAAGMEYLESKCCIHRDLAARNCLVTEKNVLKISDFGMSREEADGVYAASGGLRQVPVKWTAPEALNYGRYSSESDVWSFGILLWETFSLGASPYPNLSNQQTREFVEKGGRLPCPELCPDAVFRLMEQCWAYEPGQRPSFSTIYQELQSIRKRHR

[9] = target: cAMP-dependent protein kinase catalytic subunit alpha (Homo sapiens) (UniProt P17612); assay: Inhibition of recombinant full-length human PKA at 1 uM using Kemptide as substrate measured after 40 mins in presence of [gamma33P]ATP by scintillation counting method relative to control; outline: as §2
[10] = target: Serine/threonine-protein kinase 17A (Homo sapiens) (UniProt Q9UEE5); assay: Inhibition of recombinant full-length human DRAK1 at 1 uM using KKLNRTLSFAEPG as substrate measured after 40 mins in presence of [gamma33P]ATP by scintillation counting method relative to control
[11] = tested on: Mitogen-activated protein kinase 14 (Homo sapiens), Q16539 [T106M]; assay: Inhibition of recombinant full-length human SAPK2a T106M mutant at 1 uM using myelin basic protein as substrate measured after 40 mins in presence of [gamma33P]ATP by scintillation counting method relative to control
Sequence of Mitogen-activated protein kinase 14 (Homo sapiens), Q16539 [T106M] (Q16539 whole entry T106M): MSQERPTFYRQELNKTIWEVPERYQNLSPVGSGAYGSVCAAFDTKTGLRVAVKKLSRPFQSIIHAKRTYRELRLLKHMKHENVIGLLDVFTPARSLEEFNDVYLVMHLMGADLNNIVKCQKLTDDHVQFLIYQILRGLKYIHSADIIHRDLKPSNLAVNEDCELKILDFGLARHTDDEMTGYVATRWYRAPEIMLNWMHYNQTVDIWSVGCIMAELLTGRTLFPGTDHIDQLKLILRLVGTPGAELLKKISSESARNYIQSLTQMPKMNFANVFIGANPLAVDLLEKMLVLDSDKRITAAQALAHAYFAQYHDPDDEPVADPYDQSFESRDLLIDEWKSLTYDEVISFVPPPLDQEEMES

[12] = target: Protein kinase C beta type (Homo sapiens) (UniProt P05771); assay: Inhibition of recombinant human PKCbeta1 (2 to end residues) at 1 uM using histone H1 as substrate measured after 40 mins in presence of [gamma33P]ATP by scintillation counting method relative to control
Sequence of Protein kinase C beta type (Homo sapiens) (P05771 2-671 limits assumed): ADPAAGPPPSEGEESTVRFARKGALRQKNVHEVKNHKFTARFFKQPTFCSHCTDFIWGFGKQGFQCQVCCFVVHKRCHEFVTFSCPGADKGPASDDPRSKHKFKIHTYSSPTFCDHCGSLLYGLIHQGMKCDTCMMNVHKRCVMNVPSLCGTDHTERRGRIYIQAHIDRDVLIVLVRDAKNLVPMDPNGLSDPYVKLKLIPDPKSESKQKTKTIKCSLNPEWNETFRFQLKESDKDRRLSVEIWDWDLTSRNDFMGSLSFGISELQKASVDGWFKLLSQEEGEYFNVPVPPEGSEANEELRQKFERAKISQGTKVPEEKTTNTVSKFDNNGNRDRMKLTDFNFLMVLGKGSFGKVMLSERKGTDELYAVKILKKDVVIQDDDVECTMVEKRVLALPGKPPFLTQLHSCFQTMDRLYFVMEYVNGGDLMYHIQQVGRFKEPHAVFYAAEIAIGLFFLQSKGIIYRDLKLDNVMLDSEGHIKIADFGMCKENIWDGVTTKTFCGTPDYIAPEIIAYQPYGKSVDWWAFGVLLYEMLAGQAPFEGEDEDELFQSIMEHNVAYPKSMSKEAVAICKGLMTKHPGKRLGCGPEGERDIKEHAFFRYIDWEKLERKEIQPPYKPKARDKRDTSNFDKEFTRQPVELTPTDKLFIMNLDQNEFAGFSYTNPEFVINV

[13] = tested on: Proto-oncogene tyrosine-protein kinase receptor Ret (Homo sapiens), P07949 [V804M]; assay: Inhibition of human Ret V804M mutant (658 to end residues) at 1 uM using KKKVSRSGLYRSPSMPENLNRPR as substrate measured after 40 mins in presence of [gamma33P]ATP by scintillation counting method relative to control; outline: as §1
Sequence of Proto-oncogene tyrosine-protein kinase receptor Ret (Homo sapiens), P07949 [V804M] (P07949 whole entry V804M): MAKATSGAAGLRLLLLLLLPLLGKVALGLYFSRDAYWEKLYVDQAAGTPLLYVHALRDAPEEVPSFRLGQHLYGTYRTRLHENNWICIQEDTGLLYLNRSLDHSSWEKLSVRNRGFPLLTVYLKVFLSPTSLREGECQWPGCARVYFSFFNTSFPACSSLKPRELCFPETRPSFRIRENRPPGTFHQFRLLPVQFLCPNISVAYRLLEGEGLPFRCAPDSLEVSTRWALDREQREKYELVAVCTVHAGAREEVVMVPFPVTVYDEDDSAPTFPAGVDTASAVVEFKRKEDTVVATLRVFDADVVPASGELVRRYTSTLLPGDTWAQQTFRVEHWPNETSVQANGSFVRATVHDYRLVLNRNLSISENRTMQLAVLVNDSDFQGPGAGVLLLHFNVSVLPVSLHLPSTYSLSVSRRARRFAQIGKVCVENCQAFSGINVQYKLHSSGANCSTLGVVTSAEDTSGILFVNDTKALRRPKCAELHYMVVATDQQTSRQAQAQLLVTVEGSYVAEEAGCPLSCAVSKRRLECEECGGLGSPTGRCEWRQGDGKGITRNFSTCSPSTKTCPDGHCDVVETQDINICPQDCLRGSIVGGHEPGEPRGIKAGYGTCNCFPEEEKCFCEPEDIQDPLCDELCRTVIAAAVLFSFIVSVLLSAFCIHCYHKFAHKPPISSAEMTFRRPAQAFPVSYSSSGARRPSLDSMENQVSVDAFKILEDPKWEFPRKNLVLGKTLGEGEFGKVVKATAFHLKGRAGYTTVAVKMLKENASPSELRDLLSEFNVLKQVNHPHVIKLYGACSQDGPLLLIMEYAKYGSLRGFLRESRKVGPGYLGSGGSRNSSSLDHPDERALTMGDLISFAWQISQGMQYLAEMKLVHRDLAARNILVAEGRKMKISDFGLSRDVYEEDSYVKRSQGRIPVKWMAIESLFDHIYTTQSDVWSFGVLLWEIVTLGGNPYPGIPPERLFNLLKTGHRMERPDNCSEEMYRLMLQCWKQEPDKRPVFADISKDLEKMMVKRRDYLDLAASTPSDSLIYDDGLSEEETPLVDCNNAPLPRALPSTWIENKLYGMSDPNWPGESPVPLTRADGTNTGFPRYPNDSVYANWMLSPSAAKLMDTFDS

[14] = tested on: Eukaryotic elongation factor 2 kinase (Homo sapiens), O00418 [H23R]; assay: Inhibition of recombinant human EEF2K H23R mutant (2 to end residues) at 1 uM using RKKFGESEKTKTKEFL as substrate measured after 40 mins in presence of [gamma33P]ATP by scintillation counting method relative to control
Sequence of Eukaryotic elongation factor 2 kinase (Homo sapiens), O00418 [H23R] (O00418 whole entry H23R): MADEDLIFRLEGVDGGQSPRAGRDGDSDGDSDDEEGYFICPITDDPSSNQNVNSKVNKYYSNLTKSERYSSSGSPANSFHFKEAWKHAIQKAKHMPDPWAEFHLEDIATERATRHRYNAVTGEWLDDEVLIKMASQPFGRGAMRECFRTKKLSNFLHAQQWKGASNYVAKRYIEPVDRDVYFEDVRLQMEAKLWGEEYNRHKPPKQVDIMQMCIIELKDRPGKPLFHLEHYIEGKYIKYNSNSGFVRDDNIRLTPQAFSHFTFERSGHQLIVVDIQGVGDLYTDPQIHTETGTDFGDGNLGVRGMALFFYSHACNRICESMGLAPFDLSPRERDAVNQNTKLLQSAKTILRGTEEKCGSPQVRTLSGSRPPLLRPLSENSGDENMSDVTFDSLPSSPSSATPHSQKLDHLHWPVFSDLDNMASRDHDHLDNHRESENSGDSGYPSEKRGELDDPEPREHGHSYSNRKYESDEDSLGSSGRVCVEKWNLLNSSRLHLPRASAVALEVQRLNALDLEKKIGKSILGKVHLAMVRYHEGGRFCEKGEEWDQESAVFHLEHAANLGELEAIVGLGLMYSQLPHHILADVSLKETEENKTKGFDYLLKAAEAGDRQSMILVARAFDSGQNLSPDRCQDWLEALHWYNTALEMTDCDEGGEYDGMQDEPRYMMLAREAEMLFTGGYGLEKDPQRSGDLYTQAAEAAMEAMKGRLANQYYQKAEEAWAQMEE

[15] = target: Mitogen-activated protein kinase 11 (Homo sapiens) (UniProt Q15759); assay: Inhibition of recombinant full-length human SAPK2b at 1 uM using myelin basic protein as substrate measured after 40 mins in presence of [gamma33P]ATP by scintillation counting method relative to control
[16] = tested on: Casein kinase I isoform gamma-3 (Homo sapiens), Q9Y6M4 [UNDEFINED MUTATION]; assay: Inhibition of recombinant human CK1gamma3 K91E/R174G/E302D mutant (1 to 330 residues) at 1 uM using KRRRALS(p)VASLPGL as substrate measured after 40 mins in presence of [gamma33P]ATP by scintillation counting method relative to control; outline: as §2
Sequence of Casein kinase I isoform gamma-3 (Homo sapiens), Q9Y6M4 [UNDEFINED MUTATION] (Q9Y6M4 whole entry, looked up, stated change not applied, the tested form may be a part, canonical isoform): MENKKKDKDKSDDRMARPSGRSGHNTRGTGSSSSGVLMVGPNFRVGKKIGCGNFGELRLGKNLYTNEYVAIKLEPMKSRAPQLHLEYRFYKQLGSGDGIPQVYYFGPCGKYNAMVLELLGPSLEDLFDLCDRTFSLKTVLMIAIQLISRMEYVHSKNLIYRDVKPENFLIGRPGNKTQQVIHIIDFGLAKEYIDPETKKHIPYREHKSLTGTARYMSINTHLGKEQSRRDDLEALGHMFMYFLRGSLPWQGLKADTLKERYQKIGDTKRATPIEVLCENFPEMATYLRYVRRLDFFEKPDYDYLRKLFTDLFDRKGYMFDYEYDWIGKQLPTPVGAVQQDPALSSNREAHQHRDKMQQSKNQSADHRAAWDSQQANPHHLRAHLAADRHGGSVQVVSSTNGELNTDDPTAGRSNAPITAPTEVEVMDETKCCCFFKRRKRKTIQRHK

[17] = target: Cyclin-dependent kinase-like 4 (Homo sapiens) (UniProt Q5MAI5); assay: Inhibition of human CDKL4 at 1 uM at 1 uM by radiometric method relative to control; outline: as §1
[18] = target: Mitogen-activated protein kinase kinase kinase 20 (Homo sapiens) (UniProt Q9NYL2); assay: Inhibition of recombinant full-length human ZAK at 1 uM using MBP as substrate measured after 40 mins in presence of [gamma33P]ATP by scintillation counting method relative to control
[19] = tested on: eIF-2-alpha kinase GCN2 (Homo sapiens), Q9P2K8 [E556G]; assay: Inhibition of recombinant full-length human GCN2 E556G mutant at 1 uM using RSRSRSRSRSRSRSR as substrate measured after 40 mins in presence of [gamma33P]ATP by scintillation counting method relative to control
A549 [20] = assay: Induction of apoptosis in human A549 cells assessed as early apoptotic cells at 1 uM after 48 hrs by AnnexinV-FITC/PI staining-based flow cytometric analysis (reference value: 2.91%); assay type: functional

## CN(C)C(=O)c1cc2cnc(Nc3ccc(NC(=O)CCCCCCCN=C=S)cc3)nc2n1C1CCCC1
[1]
  inhibition: 56%
[2]
  inhibition: 11%
NCI-H1299
  Activity: Active
A549 [3]
  Activity: Active
[4]
  inhibition: 71%
[5]
  inhibition: 46%
[6]
  inhibition: 3%
[7]
  inhibition: 76%
[8]
  inhibition: 7%
[9]
  inhibition: 1%
[10]
  inhibition: 22%
[11]
  inhibition: 0%
[12]
  inhibition: 20%
[13]
  inhibition: 58%
[14]
  inhibition: -10%
[15]
  inhibition: 27%
[16]
  inhibition: 11%
[17]
  inhibition: 25%
[18]
  inhibition: 86%
[19]
  inhibition: 0%
A549 [20]
  Activity: 1.06%

Source: ChEMBL document CHEMBL4376814, “Novel cyclin-dependent kinase 9 (CDK9) inhibitor with suppression of cancer stemness activity against non-small-cell lung cancer” (Eur J Med Chem, 2019)
